Source: ChEMBL document CHEMBL3098129, “Preparation and evaluation of deconstruction analogues of 7-deoxykalafungin as AKT kinase inhibitors” (Bioorg Med Chem Lett, 2014)

Columns and labels:
[1] = molecular target: cAMP-dependent protein kinase catalytic subunit alpha (Homo sapiens, UniProt P17612); experiment: Inhibition of PKAalpha (unknown origin) using serine/threonine 01 peptide as substrate after 1 hr by FRET based Z'-LYTE assay
Summary of the method: (§1)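 Run with a commercial Z'-LYTE kit, a FRET read-out of the kinase phosphorylating a peptide substrate. It detects functional inhibition of kinase activity regardless of mechanism.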

[2] = molecular target: RAC-alpha serine/threonine-protein kinase (Homo sapiens, UniProt P31749); experiment: Inhibition of recombinant AKT1 (unknown origin) using serine/threonine 06 peptide as substrate after 1 hr by FRET based Z'-LYTE assay; summary of the method: as §1
RAC-alpha serine/threonine-protein kinase, sequence (P31749 whole entry): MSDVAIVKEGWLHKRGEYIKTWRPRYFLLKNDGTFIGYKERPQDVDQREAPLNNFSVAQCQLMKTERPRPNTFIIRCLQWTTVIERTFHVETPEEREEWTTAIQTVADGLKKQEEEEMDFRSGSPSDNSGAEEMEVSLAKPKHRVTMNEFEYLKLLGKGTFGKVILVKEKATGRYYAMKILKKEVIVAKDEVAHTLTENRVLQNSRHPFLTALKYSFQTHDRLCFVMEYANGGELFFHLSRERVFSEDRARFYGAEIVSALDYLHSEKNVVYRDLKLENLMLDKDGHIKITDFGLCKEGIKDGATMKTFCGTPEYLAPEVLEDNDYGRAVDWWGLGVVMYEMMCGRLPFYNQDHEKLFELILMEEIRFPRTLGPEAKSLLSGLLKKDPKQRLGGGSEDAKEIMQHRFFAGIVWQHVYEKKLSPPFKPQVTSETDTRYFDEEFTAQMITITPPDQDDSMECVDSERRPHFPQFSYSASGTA

Question: What does the source list for `O=C1C[C@@H](O)[C@@H](C2=CC(=O)c3ccccc3C2=O)O1`?
Answer: IC50 [1]: 0.43 µM; IC50 [2]: 2.94 µM

Question: With `COC/C=C/C(=O)c1ccccc1` as the compound, how does the IC50 [1] read?
Answer: The IC50 was > 100 µM.

Question: And the IC50 [2]?
Answer: The IC50 was 50 µM.

Question: Which results are given for `COC(=O)CC/C=C/C(=O)c1ccccc1`?
Answer: IC50 [1]: > 100 µM; IC50 [2]: 13.7 µM

Question: Which results are given for `C=CC(=O)c1ccccc1`?
Answer: IC50 [1]: > 100 µM; IC50 [2]: 12.3 µM

Question: Which results are given for `C[C@H]1O[C@@H]2CC(=O)O[C@@H]2C2=C1C(=O)c1ccccc1C2=O`?
Answer: IC50 [1]: > 100 µM; IC50 [2]: 0.28 µM
